Measured values reported in ChEMBL document CHEMBL2424622, “Development of amino-pyrimidine inhibitors of c-Jun N-terminal kinase (JNK): kinase profiling guided optimization of a 1,2,3-benzotriazole lead” (Bioorg Med Chem Lett, 2013).

Experiments:
[1] = target: 5'-AMP-activated protein kinase catalytic subunit alpha-2 (Homo sapiens) (UniProt P54646); assay: Competitive binding affinity to AMPKalpha2 (unknown origin) at 10 uM in presence of ATP relative to control
How it was run: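 In vitro ATP-site competition binding assay across a diverse panel of 128 kinases, with each compound tested at a single concentration. Kinase binding is expressed relative to control.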

[2] = target: Glycogen synthase kinase-3 beta (Homo sapiens, UniProt P49841); assay: Competitive binding affinity to GSK3beta (unknown origin) at 10 uM in presence of ATP relative to control
[3] = target: Phosphatidylinositol 4-phosphate 5-kinase type-1 alpha (Homo sapiens) (UniProt Q99755); assay: Competitive binding affinity to PIP5K1A (unknown origin) at 10 uM in presence of ATP relative to control
[4] = target: Serine/threonine-protein kinase 25 (Homo sapiens) (UniProt O00506); assay: Competitive binding affinity to YSK1 (unknown origin) at 10 uM in presence of ATP relative to control
[5] = target: Ribosomal protein S6 kinase alpha-2 (Homo sapiens) (UniProt Q15349); assay: Competitive binding affinity to RPS6KA2 kinase domain 2 (unknown origin) at 10 uM in presence of ATP relative to control
[6] = system: Tyrosine-protein kinase ABL1 (Homo sapiens), P00519 [Q252H]; assay: Competitive binding affinity to ABL1 Q252H mutant (unknown origin) at 10 uM in presence of ATP relative to control
[7] = target: Vascular endothelial growth factor receptor 1 (Homo sapiens) (UniProt P17948); assay: Competitive binding affinity to FLT1 (unknown origin) at 10 uM in presence of ATP relative to control
[8] = target: T1, Mitogen-activated protein kinase kinase kinase kinase 3 (Homo sapiens) (UniProt Q8IVH8); assay: Competitive binding affinity to MAP4K3 (unknown origin) at 10 uM in presence of ATP relative to control
T1 sequence (whole entry): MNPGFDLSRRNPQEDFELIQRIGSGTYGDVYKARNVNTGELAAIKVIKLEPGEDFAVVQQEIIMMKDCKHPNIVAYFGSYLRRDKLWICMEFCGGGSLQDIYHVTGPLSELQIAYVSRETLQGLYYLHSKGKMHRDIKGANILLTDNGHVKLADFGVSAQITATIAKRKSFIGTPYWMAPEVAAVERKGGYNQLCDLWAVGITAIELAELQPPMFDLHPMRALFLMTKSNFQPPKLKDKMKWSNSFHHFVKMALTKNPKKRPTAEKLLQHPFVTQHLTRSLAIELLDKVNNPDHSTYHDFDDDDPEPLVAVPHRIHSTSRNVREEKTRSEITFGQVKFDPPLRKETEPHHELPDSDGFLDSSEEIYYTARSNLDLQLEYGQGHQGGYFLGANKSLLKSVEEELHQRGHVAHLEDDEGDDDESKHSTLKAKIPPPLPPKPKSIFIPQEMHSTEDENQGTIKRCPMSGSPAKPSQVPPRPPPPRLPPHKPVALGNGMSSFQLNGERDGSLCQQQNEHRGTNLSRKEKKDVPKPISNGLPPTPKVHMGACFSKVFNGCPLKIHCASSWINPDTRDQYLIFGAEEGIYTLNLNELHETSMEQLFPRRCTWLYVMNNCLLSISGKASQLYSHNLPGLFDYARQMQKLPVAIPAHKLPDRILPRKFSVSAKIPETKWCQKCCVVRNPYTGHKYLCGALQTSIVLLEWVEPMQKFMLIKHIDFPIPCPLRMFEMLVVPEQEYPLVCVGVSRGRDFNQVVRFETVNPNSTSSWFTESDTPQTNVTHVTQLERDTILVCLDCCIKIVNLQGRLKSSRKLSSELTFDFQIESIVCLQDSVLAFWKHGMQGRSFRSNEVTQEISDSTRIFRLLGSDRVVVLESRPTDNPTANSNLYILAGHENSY

[9] = target: T2, Serine/threonine-protein kinase DCLK3 (Homo sapiens) (UniProt Q9C098); assay: Competitive binding affinity to DCAMKL3 (unknown origin) at 10 uM in presence of ATP relative to control
T2 sequence (whole entry): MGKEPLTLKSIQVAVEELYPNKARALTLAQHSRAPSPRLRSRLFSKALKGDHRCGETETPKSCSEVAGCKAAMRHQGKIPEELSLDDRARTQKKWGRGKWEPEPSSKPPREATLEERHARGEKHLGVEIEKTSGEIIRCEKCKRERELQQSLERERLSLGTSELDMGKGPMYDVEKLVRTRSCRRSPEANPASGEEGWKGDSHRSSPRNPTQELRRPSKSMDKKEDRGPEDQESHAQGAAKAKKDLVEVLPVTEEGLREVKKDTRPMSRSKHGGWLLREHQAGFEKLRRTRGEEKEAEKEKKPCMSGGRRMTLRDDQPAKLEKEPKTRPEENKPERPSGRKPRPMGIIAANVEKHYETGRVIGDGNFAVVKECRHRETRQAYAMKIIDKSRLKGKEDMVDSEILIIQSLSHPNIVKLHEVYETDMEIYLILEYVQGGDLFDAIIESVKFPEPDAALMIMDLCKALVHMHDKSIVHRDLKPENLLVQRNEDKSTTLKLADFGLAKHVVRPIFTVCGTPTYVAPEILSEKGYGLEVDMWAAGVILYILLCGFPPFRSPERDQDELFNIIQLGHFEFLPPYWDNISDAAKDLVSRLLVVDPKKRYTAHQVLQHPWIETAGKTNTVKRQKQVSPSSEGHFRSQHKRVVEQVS

[10] = target: T3, Serine/threonine-protein kinase 17A (Homo sapiens) (UniProt Q9UEE5); assay: Competitive binding affinity to DRAK1 (unknown origin) at 10 uM in presence of ATP relative to control
T3 sequence (whole entry): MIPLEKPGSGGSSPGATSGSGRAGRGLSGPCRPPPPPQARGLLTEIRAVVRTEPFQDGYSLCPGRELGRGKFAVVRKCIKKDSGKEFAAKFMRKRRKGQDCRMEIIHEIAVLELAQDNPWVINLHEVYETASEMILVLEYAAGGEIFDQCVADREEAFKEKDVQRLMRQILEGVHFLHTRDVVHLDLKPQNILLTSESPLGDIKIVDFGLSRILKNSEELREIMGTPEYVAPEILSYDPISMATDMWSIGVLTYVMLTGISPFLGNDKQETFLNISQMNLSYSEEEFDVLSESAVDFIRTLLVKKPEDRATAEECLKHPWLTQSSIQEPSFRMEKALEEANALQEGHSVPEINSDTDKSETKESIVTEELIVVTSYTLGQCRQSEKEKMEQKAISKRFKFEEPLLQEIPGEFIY

[11] = target: Cyclin-dependent kinase 17 (Homo sapiens) (UniProt Q00537); assay: Competitive binding affinity to PCTK2 (unknown origin) at 10 uM in presence of ATP relative to control
[12] = species on record: Homo sapiens; assay: Selectivity ratio of IC50 for human JNK2 to IC50 for human JNK1
How it was run: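 JNK1 and JNK2 activities were each measured as phosphorylation of GST-ATF2 (19–96) with [γ-33P]ATP, and IC50s were determined for each enzyme. The ratio is JNK2 IC50 over JNK1 IC50. IC50s are the mean of at least three experiments.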

Chain of Serine/threonine-protein kinase 25 (Homo sapiens) (O00506 whole entry, looked up, the tested form may be a part): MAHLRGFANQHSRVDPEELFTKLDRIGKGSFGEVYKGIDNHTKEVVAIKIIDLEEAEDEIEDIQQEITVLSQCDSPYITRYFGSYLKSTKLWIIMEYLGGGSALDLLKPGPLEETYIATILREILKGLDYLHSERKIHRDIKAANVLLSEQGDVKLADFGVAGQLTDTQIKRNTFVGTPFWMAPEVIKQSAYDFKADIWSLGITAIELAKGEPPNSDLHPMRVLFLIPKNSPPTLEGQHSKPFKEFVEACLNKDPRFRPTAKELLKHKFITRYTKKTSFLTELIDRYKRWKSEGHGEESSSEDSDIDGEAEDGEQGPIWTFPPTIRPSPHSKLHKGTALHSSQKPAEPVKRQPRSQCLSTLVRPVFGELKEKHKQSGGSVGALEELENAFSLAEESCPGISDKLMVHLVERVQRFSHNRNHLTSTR
Chain of Phosphatidylinositol 4-phosphate 5-kinase type-1 alpha (Homo sapiens) (Q99755 whole entry): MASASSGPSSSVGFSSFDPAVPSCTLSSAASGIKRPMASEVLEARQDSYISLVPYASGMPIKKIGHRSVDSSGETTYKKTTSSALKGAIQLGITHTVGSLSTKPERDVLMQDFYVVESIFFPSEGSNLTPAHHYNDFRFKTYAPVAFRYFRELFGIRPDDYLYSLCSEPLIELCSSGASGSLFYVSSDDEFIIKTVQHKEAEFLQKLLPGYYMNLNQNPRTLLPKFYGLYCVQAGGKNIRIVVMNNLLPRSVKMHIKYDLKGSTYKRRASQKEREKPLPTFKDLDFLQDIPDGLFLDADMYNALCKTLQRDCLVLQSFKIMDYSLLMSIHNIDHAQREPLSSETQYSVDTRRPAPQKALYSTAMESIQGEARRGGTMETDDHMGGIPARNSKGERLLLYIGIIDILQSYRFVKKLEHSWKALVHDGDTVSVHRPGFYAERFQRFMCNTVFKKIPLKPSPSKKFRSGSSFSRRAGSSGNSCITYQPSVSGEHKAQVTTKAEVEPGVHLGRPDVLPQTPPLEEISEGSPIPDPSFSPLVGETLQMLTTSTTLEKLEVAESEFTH
Chain of 5'-AMP-activated protein kinase catalytic subunit alpha-2 (Homo sapiens) (P54646 whole entry, looked up): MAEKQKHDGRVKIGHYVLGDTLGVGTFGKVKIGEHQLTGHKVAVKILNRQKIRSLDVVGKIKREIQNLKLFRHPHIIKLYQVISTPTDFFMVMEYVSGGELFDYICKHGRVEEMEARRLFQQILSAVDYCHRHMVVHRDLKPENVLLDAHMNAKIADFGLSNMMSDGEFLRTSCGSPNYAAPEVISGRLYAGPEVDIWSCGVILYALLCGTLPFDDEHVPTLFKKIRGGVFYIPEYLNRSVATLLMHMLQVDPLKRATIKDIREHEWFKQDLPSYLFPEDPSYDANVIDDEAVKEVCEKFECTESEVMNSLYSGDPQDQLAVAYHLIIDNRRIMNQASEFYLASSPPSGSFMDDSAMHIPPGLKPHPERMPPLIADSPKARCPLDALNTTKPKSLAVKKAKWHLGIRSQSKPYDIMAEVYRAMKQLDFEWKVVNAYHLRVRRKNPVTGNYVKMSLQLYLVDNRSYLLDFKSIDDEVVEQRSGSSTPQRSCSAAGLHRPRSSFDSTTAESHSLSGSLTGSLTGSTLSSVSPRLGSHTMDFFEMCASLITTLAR
Chain of Ribosomal protein S6 kinase alpha-2 (Homo sapiens) (Q15349 whole entry, the tested form may be a part): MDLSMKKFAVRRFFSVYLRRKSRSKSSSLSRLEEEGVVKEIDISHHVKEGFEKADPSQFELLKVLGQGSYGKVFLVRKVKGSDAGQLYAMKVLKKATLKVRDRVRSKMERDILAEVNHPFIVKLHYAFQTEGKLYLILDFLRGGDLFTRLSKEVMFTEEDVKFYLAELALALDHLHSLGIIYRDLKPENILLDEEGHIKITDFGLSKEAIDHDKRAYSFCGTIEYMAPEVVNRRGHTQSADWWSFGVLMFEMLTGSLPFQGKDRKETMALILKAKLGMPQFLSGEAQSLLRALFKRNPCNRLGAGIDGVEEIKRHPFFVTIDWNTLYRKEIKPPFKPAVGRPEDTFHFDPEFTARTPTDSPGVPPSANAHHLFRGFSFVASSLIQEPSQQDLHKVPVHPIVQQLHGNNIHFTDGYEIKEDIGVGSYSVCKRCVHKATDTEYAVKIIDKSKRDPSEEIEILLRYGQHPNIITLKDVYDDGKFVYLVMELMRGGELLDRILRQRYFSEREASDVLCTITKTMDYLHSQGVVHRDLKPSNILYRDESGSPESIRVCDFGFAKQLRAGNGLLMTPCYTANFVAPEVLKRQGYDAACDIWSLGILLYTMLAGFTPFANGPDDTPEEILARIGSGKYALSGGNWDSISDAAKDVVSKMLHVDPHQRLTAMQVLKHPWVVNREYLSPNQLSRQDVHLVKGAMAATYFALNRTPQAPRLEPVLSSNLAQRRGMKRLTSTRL
Chain of Cyclin-dependent kinase 17 (Homo sapiens) (Q00537 whole entry, looked up): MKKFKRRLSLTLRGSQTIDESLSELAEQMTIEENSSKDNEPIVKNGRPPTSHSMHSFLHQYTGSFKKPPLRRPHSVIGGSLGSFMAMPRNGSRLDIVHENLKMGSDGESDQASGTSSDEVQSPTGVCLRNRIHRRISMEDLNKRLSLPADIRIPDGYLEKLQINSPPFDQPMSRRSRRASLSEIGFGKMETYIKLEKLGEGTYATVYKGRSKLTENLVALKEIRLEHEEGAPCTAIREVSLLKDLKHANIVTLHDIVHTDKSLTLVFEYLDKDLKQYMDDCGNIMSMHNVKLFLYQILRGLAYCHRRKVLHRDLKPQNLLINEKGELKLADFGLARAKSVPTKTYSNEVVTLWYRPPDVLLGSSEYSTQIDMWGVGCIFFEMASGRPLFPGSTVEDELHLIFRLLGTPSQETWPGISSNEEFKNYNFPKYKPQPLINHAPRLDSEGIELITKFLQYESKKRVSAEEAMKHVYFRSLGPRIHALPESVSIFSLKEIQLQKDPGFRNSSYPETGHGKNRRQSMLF
Chain of Vascular endothelial growth factor receptor 1 (Homo sapiens) (P17948 whole entry): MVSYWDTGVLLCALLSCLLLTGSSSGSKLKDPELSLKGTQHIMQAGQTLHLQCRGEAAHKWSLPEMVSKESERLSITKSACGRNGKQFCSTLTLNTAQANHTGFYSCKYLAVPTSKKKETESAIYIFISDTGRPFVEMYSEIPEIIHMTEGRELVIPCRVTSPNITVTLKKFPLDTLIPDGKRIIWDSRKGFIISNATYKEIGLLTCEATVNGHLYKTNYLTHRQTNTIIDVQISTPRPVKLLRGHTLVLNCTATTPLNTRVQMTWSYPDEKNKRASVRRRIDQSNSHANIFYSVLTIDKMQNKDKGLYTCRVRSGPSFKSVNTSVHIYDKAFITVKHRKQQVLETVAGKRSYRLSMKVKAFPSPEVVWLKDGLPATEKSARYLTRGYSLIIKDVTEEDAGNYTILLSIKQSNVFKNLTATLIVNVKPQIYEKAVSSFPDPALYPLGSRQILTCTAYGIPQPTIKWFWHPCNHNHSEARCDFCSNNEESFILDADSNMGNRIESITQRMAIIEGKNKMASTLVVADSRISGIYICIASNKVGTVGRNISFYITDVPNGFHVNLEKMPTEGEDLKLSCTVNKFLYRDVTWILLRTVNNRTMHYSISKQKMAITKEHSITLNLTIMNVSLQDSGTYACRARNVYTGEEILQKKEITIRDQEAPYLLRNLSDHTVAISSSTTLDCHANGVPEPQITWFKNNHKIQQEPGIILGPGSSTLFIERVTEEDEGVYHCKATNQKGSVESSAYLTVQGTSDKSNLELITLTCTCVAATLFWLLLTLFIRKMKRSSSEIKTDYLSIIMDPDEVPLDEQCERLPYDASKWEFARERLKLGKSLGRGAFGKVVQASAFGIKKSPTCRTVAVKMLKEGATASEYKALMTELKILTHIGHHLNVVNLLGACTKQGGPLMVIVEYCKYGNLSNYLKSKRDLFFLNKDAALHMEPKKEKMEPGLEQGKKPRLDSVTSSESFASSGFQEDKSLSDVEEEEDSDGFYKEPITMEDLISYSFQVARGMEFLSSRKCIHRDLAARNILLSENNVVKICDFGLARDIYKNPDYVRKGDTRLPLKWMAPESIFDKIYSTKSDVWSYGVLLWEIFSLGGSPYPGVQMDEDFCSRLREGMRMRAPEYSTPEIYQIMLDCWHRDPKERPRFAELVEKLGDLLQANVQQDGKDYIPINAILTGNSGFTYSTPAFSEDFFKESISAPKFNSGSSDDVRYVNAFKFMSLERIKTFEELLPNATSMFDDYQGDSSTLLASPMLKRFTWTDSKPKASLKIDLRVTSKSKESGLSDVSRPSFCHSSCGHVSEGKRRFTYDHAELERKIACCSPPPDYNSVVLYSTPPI
Chain of Glycogen synthase kinase-3 beta (P49841 whole entry, looked up): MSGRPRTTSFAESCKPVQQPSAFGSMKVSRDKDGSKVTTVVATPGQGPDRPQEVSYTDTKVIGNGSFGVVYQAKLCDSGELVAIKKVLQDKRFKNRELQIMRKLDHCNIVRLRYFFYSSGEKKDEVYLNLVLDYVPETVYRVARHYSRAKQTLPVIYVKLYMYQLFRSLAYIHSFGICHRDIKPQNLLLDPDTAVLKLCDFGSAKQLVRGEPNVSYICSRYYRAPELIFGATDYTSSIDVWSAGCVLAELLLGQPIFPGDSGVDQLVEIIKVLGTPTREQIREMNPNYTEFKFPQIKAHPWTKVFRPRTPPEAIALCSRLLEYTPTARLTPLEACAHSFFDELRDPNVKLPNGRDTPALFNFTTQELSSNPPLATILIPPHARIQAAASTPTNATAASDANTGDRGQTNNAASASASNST

| inhibition [1] [%] | inhibition [2] [%] | inhibition [3] [%] | inhibition [4] [%] | inhibition [5] [%] | inhibition [6] [%] | inhibition [7] [%] | inhibition [8] [%] | inhibition [9] [%] | inhibition [10] [%] | inhibition [11] [%] | Ratio IC50 [12] | SMILES |
| --- | --- | --- | --- | --- | --- | --- | --- | --- | --- | --- | --- | --- |
| < 50 | 82 | 88 | 77 | < 50 | < 50 | 71 | < 50 | 73 | 99 | 78 |  | O[C@H]1CC[C@H](Nc2nccc(-n3ncc4ccccc43)n2)CC1 |
| < 50 | < 50 | < 50 | 74 | < 50 | < 50 | < 50 | < 50 | 84 | 98 | 73 |  | O[C@H]1CC[C@H](Nc2nccc(-n3ccc4ccccc43)n2)CC1 |
|  | > 85 |  |  |  |  |  |  | > 85 | > 85 |  |  | CS(=O)(=O)CCCOc1cccc2c1ccn2-c1ccnc(N[C@H]2CC[C@H](C(=O)N3CCC(O)CC3)CC2)n1 |
|  |  |  |  |  |  |  |  |  |  |  | 4 | N[C@H]1CC[C@H](Nc2nccc(-n3nnc4ccccc43)n2)CC1 |
|  |  |  |  |  |  |  |  |  |  |  | 4 | O=C([C@H]1CC[C@H](Nc2nccc(-n3nnc4ccccc43)n2)CC1)N1CCOCC1 |
| 89 |  |  |  |  | < 50 | 95 | 97 |  |  |  |  | O[C@H]1CC[C@H](Nc2nccc(-c3n[nH]c4ccccc34)n2)CC1 |
| 74 | 100 | 94 | 78 | 87 | 74 | 82 | < 50 | 92 | 100 | 88 | 4 | O[C@H]1CC[C@H](Nc2nccc(-n3nnc4ccccc43)n2)CC1 |
